Bioassay records: PubChem BioAssay, several laboratories
Most compounds without a hit are left out; they make up all but 1.9% or so of the library.
SR-BI DiI-HDL act = activators of SR-BI mediated DiI-HDL uptake, primary screen, ldlA[mSR-BI] CHO cells, DiI fluorescence. 3 h; 100 = double the neutral-control signal. activation, % at 12.5 µM. hit rate 0.096% among 320,000. AID 504775, 2011;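 active = mean replicate activation of at least 60% and every replicate at or above 60%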
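Material – SR-BI-overexpressing, LDLR-lacking CHO cells · Medium – BSA-supplemented, HEPES-buffered Ham's F12, pH 7.4 · Doses – single concentration · Times – compound with DiI-HDL co-incubation, 3 h at 37 °C · Measured by – bottom-read fluorescence, 550/595 nm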
Rin1-Abl PPI inh = inhibitors of Rin1-Abl protein binding, primary screen, biochemical, TR-FRET; Tyrosine-protein kinase ABL1 (Homo sapiens) + Ras and Rab interactor 1 (Homo sapiens), …; hit rate 0.4% among 360,000; inhibition, % at 7.35 µM; AID 588664, 2011; in the data active = inhibition above about 5%, passing the limit was not always enough
Target sequence (P00519 whole entry, looked up): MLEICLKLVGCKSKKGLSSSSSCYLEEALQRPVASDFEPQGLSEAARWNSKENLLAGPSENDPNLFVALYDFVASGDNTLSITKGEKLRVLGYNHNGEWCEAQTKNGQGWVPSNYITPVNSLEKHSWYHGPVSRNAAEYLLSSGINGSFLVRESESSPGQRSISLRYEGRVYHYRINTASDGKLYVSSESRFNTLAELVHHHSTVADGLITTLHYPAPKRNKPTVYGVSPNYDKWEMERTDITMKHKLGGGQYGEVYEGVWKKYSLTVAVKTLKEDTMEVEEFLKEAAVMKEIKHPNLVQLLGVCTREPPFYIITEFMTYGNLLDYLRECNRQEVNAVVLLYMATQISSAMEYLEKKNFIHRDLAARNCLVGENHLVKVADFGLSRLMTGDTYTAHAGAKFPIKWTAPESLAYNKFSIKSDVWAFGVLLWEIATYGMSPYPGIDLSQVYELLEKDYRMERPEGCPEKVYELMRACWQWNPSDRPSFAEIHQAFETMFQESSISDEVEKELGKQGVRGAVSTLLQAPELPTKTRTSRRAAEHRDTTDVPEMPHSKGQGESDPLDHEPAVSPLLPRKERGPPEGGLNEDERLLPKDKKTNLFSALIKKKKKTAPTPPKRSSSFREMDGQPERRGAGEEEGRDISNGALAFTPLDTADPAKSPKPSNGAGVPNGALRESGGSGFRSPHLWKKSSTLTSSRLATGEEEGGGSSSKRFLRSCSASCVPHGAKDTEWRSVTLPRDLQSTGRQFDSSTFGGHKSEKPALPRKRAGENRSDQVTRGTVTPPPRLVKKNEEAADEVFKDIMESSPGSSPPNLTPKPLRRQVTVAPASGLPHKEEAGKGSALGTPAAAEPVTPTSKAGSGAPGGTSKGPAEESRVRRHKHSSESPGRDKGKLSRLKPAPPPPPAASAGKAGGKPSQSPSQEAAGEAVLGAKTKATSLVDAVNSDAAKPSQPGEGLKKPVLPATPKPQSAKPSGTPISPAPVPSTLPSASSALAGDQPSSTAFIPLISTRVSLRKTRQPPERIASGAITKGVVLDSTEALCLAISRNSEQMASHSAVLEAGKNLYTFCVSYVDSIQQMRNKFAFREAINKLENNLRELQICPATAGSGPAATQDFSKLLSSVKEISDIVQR
Target sequence (Q13671 whole entry, looked up): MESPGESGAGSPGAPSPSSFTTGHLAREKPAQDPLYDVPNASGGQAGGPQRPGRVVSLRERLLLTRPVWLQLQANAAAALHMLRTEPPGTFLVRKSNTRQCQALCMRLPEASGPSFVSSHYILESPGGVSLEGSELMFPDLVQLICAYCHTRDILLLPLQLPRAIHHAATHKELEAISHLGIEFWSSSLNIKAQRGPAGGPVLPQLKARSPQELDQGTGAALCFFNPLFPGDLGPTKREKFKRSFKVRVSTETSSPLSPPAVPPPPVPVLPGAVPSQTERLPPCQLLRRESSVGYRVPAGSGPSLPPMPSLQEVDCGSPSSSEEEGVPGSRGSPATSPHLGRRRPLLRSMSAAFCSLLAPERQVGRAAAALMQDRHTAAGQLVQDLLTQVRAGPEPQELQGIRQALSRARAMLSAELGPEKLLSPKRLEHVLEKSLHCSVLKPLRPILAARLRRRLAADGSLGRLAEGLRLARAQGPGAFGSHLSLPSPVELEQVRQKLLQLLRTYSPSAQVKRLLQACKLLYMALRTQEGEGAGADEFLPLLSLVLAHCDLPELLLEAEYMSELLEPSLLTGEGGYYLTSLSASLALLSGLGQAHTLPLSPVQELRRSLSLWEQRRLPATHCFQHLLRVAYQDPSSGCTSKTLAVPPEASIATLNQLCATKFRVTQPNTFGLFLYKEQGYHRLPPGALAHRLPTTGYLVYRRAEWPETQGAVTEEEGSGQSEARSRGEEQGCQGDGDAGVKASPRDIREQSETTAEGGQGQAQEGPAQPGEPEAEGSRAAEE
GRK2 inh = compounds blocking aptamer binding on GRK2 – biochemical, human GRK2, bead flow cytometry, HTS, primary screen | Beta-adrenergic receptor kinase 1 (Homo sapiens), P25098 | FAM-aptamer displacement from GRK2 | inhibition of aptamer binding, % at 10 µM | hit rate 0.59% among 330,000;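 active = inhibition of aptamer binding above 40%, roughly 3 SD of noise, on plates passing a quality check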;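 also: median bead fluorescence of bound FAM aptamer so fluorescent compounds give negative values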
SR-BI DiI inh = inhibitors of SR-BI mediated HDL lipid uptake, primary screen, ldlA[mSR-BI] cells, fluorescence, single point. Scavenger receptor class B member 1 (Mus musculus), Q61009. AID 488896, 2010. hit rate 0.96% among 320,000. ldlA[mSR-BI] CHO cells, DiI-HDL uptake fluorescence, 3 h. inhibition, % at 12.5 µM;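 active = mean replicate inhibition of at least 70% and a set share of replicates each scoring 70 or more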
Rin1-Abl confirm = Rin1-Abl binding inhibitor retest, confirmation, biochemical, TR-FRET; shares compounds with Rin1-Abl PPI inh; purified proteins; inhibition, % at 7.35 µM; hit rate 49% among 1,300; AID 602124, 2011
GFP quench = GFP fluorescence inhibitors and quenchers, artefact control for Rin1-Abl interaction inhibitor project, biochemical; inhibitors/quenchers counterscreen; hit rate 8.5% among 1,300; inhibition, % at 6.75 µM; shares compounds with Rin1-Abl PPI inh;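 also: ABL1-eGFP fusion protein alone without its partner RIN1-SBP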
GFP quench DR = GFP fluorescence inhibitors and quenchers, dose response, artefact control for Rin1-Abl interaction inhibitor project, biochemical. shares compounds with Rin1-Abl PPI inh. GFP fluorescence interference/quenching counterscreen. 230 tested, under 10 active. IC50, µM; call rule not given here;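 also: ABL1-eGFP fusion protein alone without its RIN1 binding partner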
Hits are given with their value; - = inactive; ? = inconclusive; . = no result given. Rule as the data show it, unless noted: active = inhibition above about 6.5%; inactive = the rest.

SMILES	SR-BI DiI-HDL act	Rin1-Abl PPI inh	GRK2 inh	SR-BI DiI inh	Rin1-Abl confirm	GFP quench	others
CCOc1ccc(C(=O)Nc2cccc(-n3cnnn3)c2)cc1OCC	-	-	-	-	.	.
CCn1ccc(C(=O)N2CCN(c3ncccn3)CC2)n1	-	7.3	-	-	6.3	-
Cc1ccc(OCCNC(=O)Cn2cnc3c(=O)n(C)c(=O)n(C)c32)cc1C	-	10	-	-	-	-
CN(C)c1ccc(-c2[nH][nH]c(=O)c2NC(=O)c2ccccn2)cc1	.	34	.	.	11	-
Cc1cc(C(=O)N2CCCC(CCC(=O)N3CCN(c4ccccn4)CC3)C2)c(C)o1 (stereo not drawn)	-	-	-	-	.	.
CCOC(=O)c1sc2nc3c(SCC(=O)O)cc(C(=O)c4cc(F)ccc4O)cn3c(=O)c2c1C	-	-	-	-	.	.
COc1cccc(C(=O)Nc2cccc(SC)c2)c1	.	6.3	-	.	-	-
CCOc1ccc(NS(=O)(=O)c2ccc(C(=O)N3CC(C)OC(C)C3)cc2)cc1 (stereo not drawn)	-	8.9	-	-	9.7	-
Cc1cccc(Cl)c1NC(=O)NCCCN1CCCCC1C (stereo not drawn)	.	-	.	.	.	.
COc1ccc(-c2ncncc2-c2csc(C)n2)c(O)c1OC	-	-	-	-	.	.
COc1ccc(N(CC(=O)NC2CCCC2)C(=O)Cn2nnc(-c3ccc(C)cc3)n2)cc1OC	-	-	-	-	.	.
CC(C#N)(NC(=O)CN1CCN(S(=O)(=O)c2ccccc2Cl)CC1)C1CC1 (stereo not drawn)	-	-	-	-	.	.
N#Cc1ccc(NC(=O)Nc2cccc(C#N)c2)cc1	-	8.0	-	-	-	-
Cc1ccc(C2N(c3ccc(Cl)cc3)C(=O)N3CCCN23)cc1 (stereo not drawn)	-	12	-	-	13	-
CCC(C)[C@H](N)C(=O)N[C@H]1CCC2C3CC=C4C[C@@H](O)CC[C@]4(C)C3CC[C@@]21C (stereo partly drawn)	.	-	.	.	.	.
CN(Cc1ccccc1)C(=O)c1nc2ccccn2c1CN1CCc2sccc2C1	-	9.8	-	-	-	-
COc1ccc(NC(=O)CCn2c(=O)c3cccn3c3ccccc32)cc1	-	-	-	-	.	.
O=C(CSc1nnc(Cn2c(=O)sc3ccccc32)n1-c1ccccc1)Nc1nccs1	-	9.6	-	-	-	-
COc1cc(/C=C2\CC/C(=C\c3cc(OC)c(OC)c(OC)c3)C2=O)cc(OC)c1OC	-	-	-	?	.	.
COc1ccc(C2NC(c3ccc(OC)cc3OC)C(C)C(=O)C2C)c(OC)c1 (stereo not drawn)	-	-	-	-	.	.
COc1cc2cc(CCCOC(=O)c3cccc(Br)c3)oc(=O)c2cc1OC	-	-	-	-	.	.
Cc1cccc(N(Cc2ccccc2)C(=O)Cc2ccc(S(=O)(=O)N3CCOCC3)s2)c1	-	14	-	-	26	-	GFP quench DR=-
C[C@@H]1CN([C@@H](C)CO)C(=O)CCCn2nncc2CO[C@@H]1CN(C)S(=O)(=O)c1cccc(F)c1	.	14	.	.	-	-
NCCNC(=O)Cc1ccc(NC(=O)Cc2ccc(Nc3ncnc4c3ncn4[C@@H]3O[C@H](CO)[C@@H](O)[C@H]3O)cc2)cc1	-	16	-	-	28	-
CN(C(=O)CCc1nnc(-c2ccc(-c3ccccc3)cc2)o1)C1CCOCC1	-	8.8	-	-	-	-
SMILES	SR-BI DiI-HDL act	Rin1-Abl PPI inh	GRK2 inh	SR-BI DiI inh	Rin1-Abl confirm	GFP quench	others
N#Cc1ccc(-c2cccc3nccn23)cc1	.	-	.	.	.	.
Cc1cccc(NC(=O)[C@@H](CC(C)C)NC(=O)[C@@H]2Cc3ccccc3CN2)c1	-	30	-	-	-	-
CN(Cc1c(C(=O)N(C)Cc2ccccc2)nc2ccccn12)CC1Cc2ccccc2O1 (stereo not drawn)	-	-	-	-	.	.
O=C(OCC(=O)N1CCN(S(=O)(=O)c2ccc(Cl)cc2)CC1)C1CCC1	-	-	-	-	.	.
COc1ccc(OC)c(C(c2c(C)[nH][nH]c2=O)c2c(C)[nH][nH]c2=O)c1	-	7.9	-	-	-	-
CCC(C)(C)n1nnnc1C(c1ccc2ncccc2c1)N1CCN(c2ccc(O)cc2)CC1 (stereo not drawn)	-	-	-	-	.	.
COc1ccc(O)c(C(c2c(C)[nH][nH]c2=O)c2c(C)[nH][nH]c2=O)c1	-	22	-	-	-	-
